Results taken from ChEMBL document CHEMBL1275265, “Synthesis and biological evaluation of N-antipyrine-4-substituted amino-3-chloromaleimide derivatives” (Eur J Med Chem, 2010).
Values after ≈ are worked out from the molar mass of the structure shown. Active and inactive are the calls of the source. No cut-off for these calls is given here.

Key:
Pseudomonas aeruginosa = experiment: Antibacterial activity against Pseudomonas aeruginosa ATCC 27853 at < 100 ug/mL by agar dilution method; assay type: functional, organism-based
In short: (§1)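 Agar dilution on 1 mL Mueller-Hinton agar slants. Compounds were serially two-fold diluted in DMSO (final DMSO ≤2%) to give 10–100 µg/mL in the medium. Bacteria were grown on MHA at 35 °C for 24 h, suspended in 0.86% saline at 1.5 × 10^8 cell/mL (0.5 McFarland), and 1 µL was added per slant. Slants were incubated at 35 °C. Drug-free blank included; each assay run three times; MIC recorded.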

Mus musculus [1] = experiment: Antinociceptive activity in Swiss mouse assessed as inhibition of acetic acid-induced abdominal contraction at 0.1 to 100 mg/kg, ip administered 30 mins before acetic acid challenge measured after 20 mins relative to control; assay type: functional, Abdominal cavity; conditions: dose mg/kg 0.1-100; route intraperitoneal
In short: (§2)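 Writhing dose-response in mice: compounds at 0.1–10 mg/kg and standard drugs at 10–100 mg/kg, i.p. in Tween 80/saline, 30 min before i.p. 0.6% acetic acid. Constrictions and stretches were counted for 20 min at 20–22 °C, with six to eight animals per group. ID50 (dose halving the response versus control) was given as geometric mean with 95% confidence limits.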

Streptococcus agalactiae = experiment: Antibacterial activity against Streptococcus agalactiae ATCC 13813 at < 100 ug/mL by agar dilution method; assay type: functional; in short: as §1
Bacillus subtilis = experiment: Antibacterial activity against Bacillus subtilis ATCC 23858 at < 100 ug/mL by agar dilution method; assay type: functional, organism-based; in short: as §1
Mus musculus [2] = experiment: Antinociceptive activity in Swiss mouse assessed as inhibition of formalin-induced paw licking activity at 10 mg/kg, ip administered 30 mins before formalin challenge measured after 15 to 30 mins; assay type: functional; conditions: route intraperitoneal
In short: (§3)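 Formalin test in mice pretreated i.p. with vehicle or 10 mg/kg test agent 30 min before formalin injection. Animals were acclimatized 5 min in a glass cylinder with an angled mirror. Licking time was recorded for the early phase (0–5 min) and the late phase (15–30 min) after formalin. Values are mean ± S.E.M.; ANOVA with Dunnett's test.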

Mus musculus [3] = experiment: Antinociceptive activity in Swiss mouse assessed as inhibition of acetic acid-induced writhing at 10 mg/kg, ip administered 30 mins before acetic acid challenge measured after 20 mins relative to control; assay type: functional; conditions: route intraperitoneal
In short: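 Mice were given 10 mg/kg i.p. in Tween 80/0.9% NaCl (Tween ≤5%) 30 min before i.p. 0.6% acetic acid, at 20–22 °C. Abdominal constrictions plus hind-limb stretching were counted cumulatively over 20 min in individual funnels. Groups of six, randomized and blinded. Inhibition was calculated versus vehicle controls (10 ml/kg i.p.); ANOVA with Dunnett's test.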

Mus musculus [4] = experiment: Ratio of compound to acetyl salicylic acid activity against formalin-induced paw licking activity in Swiss mouse at 10 mg/kg, ip administered 30 mins before formalin challenge measured after 15 to 30 mins; assay type: functional; conditions: route intraperitoneal
Proteus mirabilis = experiment: Antibacterial activity against Proteus mirabilis ATCC 25933 at < 100 ug/mL by agar dilution method; assay type: functional, organism-based; in short: as §1
Staphylococcus aureus [5] = experiment: Antibacterial activity against Staphylococcus aureus ATCC 6538P at < 100 ug/mL by agar dilution method; assay type: functional, organism-based; in short: as §1
Mus musculus [6] = experiment: Ratio of metamizole ID50 to compound ID50 for inhibition of acetic acid-induced abdominal contraction in ip dosed Swiss mouse; assay type: functional, Abdominal cavity
Enterobacter cloacae = experiment: Antibacterial activity against Enterobacter cloacae ATCC 35030 at < 100 ug/mL by agar dilution method; assay type: functional, organism-based; in short: as §1
Mus musculus [7] = experiment: Antinociceptive activity in Swiss mouse assessed as inhibition of formalin-induced paw licking activity at 10 mg/kg, ip administered 30 mins before formalin challenge measured after 5 mins; assay type: functional; conditions: route intraperitoneal; in short: as §3
Salmonella typhimurium = experiment: Antibacterial activity against Salmonella Typhimurium ATCC 14028 at < 100 ug/mL by agar dilution method; assay type: functional, organism-based; conditions: Salmonella enterica subsp. enterica serovar Typhimurium; in short: as §1
Escherichia coli = experiment: Antibacterial activity against Escherichia coli ATCC 11775 at < 100 ug/mL by agar dilution method; assay type: functional, organism-based; in short: as §1
[8] = Toxicity in Artemia salina assessed as mortality after 24 hrs; assay type: organism-based; conditions: in vivo
In short: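 Artemia salina hatched at pH 9.0 (Na2CO3), 25 °C, strong aeration, continuous light (2000 Lux). Phototropic nauplii were collected about 12 h after hatching, and groups of 10 were exposed per well to various compound concentrations for 24 h. Survivors were counted and % deaths calculated.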

[9] = test system: Staphylococcus saprophyticus; experiment: Antibacterial activity against Staphylococcus saprophyticus ATCC 35552 at < 100 ug/mL by agar dilution method; assay type: functional, organism-based; in short: as §1
Mus musculus [10] = experiment: Ratio of acetyl salicylic acid ID50 to compound ID50 for inhibition of acetic acid-induced abdominal contraction in ip dosed Swiss mouse; assay type: functional, Abdominal cavity
Bacillus cereus = experiment: Antibacterial activity against Bacillus cereus ATCC 14579 at < 100 ug/mL by agar dilution method; assay type: functional; in short: as §1
Mus musculus [11] = experiment: Antinociceptive activity in ip dosed Swiss mouse assessed as inhibition of acetic acid-induced abdominal contraction administered 30 mins before acetic acid challenge measured after 20 mins; assay type: functional; conditions: Abdominal cavity, read-out: ID50 (the source's name); in short: as §2
Staphylococcus aureus [12] = experiment: Antibacterial activity against Staphylococcus aureus ATCC 6538P by agar dilution method; assay type: functional
Mus musculus [13] = organism: Mus musculus; experiment: Antinociceptive activity in mouse assessed as inhibition of acetic acid-induced writhing; assay type: functional; conditions: read-out: ID50 (the source's name)

## Cc1c(N2C(=O)C(Cl)=C(Nc3ccc(Cl)c([N+](=O)[O-])c3)C2=O)c(=O)n(-c2ccccc2)n1C
Pseudomonas aeruginosa
  Activity: inactive
Mus musculus [1]
  inhibition (INH): 98.5%
Streptococcus agalactiae
  Activity: inactive
Bacillus subtilis
  Activity: inactive
Mus musculus [2]
  inhibition in vivo at 10 mg/kg: 49%
Mus musculus [3]
  inhibition in vivo at 10 mg/kg: 98.5%
Mus musculus [4]
  Ratio: 6
Proteus mirabilis
  Activity: inactive
Staphylococcus aureus [5]
  Activity: inactive
Mus musculus [6]
  Ratio: 126
Enterobacter cloacae
  Activity: inactive
Mus musculus [7]
  inhibition in vivo at 10 mg/kg: 19.6%
Salmonella typhimurium
  Activity: inactive
Escherichia coli
  Activity: inactive
[8]
  LC50 at 24 h: 94.2 µg/mL (≈ 193 µM)
[9]
  Activity: inactive
Mus musculus [10]
  Ratio: 103
Bacillus cereus
  Activity: inactive
Mus musculus [11]
  ED50: 1.29 µmol/kg

## Cc1c(N2C(=O)C(Cl)=C(Cl)C2=O)c(=O)n(-c2ccccc2)n1C
Pseudomonas aeruginosa
  Activity: inactive
Mus musculus [1]
  inhibition (INH): 99%
Streptococcus agalactiae
  Activity: inactive
Bacillus subtilis
  Activity: inactive
Mus musculus [3]
  inhibition in vivo at 10 mg/kg: 99%
Proteus mirabilis
  Activity: inactive
Staphylococcus aureus [5]
  Activity: inactive
Enterobacter cloacae
  Activity: inactive
Salmonella typhimurium
  Activity: inactive
Escherichia coli
  Activity: inactive
[9]
  Activity: inactive
Staphylococcus aureus [12]
  MIC: 250 µg/mL (≈ 710 µM)
Mus musculus [13]
  ED50: 10.8 µmol/kg
Bacillus cereus
  Activity: inactive
Mus musculus [11]
  ED50: 10.8 µmol/kg
